One block for each compound: values may come before it. Calls of active or inactive are those of the source. The calls are words filed in the database; no cut-off is given here.
What was measured:
[1] = molecular target: T1, Peroxisome proliferator-activated receptor gamma (Homo sapiens) (UniProt P37231); test: Activation of PPARgamma in CV1 cells transfected with PPARgamma and luciferase reporter gene; format: functional, cell-based; details: CV-1
T1 sequence (whole entry): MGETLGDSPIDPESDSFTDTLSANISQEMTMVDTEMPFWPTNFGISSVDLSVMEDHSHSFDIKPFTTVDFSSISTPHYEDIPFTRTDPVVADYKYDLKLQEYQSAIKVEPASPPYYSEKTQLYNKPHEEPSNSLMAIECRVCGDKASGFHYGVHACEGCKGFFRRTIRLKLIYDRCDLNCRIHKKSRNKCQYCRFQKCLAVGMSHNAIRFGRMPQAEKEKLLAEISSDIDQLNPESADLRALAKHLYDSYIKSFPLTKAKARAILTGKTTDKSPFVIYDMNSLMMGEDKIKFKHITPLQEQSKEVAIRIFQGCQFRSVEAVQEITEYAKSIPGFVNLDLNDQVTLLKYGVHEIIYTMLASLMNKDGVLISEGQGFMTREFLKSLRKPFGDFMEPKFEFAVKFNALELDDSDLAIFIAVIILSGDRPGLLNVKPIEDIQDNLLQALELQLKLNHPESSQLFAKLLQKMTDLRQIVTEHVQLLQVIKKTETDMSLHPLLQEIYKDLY
Procedure, shortened: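 CV1 cells transfected with PPARγ and a PPRE-Acox-Rluc reporter, treated 20 h with vehicle or 10 µM compound in DMSO. Luciferase and β-galactosidase activities measured in cell lysate (mean ± SEM, n = 4). Rosiglitazone used as reference agonist; significance versus vehicle control.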

[2] = tested on: RH7777 (Rattus norvegicus); test: Ability to evoke intracellular calciums transient in wild-type RH7777 cells
[3] = molecular target: T2, Lysophosphatidic acid receptor 3 (Homo sapiens) (UniProt Q9UBY5); test: Activity at LPA3 receptor transfected RH7777 cells; format: cell-based
T2 sequence (whole entry): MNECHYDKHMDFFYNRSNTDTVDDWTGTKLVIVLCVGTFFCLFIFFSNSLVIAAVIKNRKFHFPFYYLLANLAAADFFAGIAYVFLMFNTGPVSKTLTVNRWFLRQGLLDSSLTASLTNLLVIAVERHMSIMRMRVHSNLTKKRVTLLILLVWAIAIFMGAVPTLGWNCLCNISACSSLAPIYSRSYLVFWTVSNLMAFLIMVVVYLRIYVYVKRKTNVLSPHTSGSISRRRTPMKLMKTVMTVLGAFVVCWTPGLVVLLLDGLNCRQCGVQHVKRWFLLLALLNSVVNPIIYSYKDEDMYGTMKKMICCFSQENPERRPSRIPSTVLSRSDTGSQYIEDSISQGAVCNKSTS
Procedure, shortened: (§1)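 RH7777 cells, which lack LPA GPCR, stably transfected with the single receptor (LPA2 or LPA3). Intracellular Ca2+ transients recorded after applying increasing compound concentrations, benchmarked against LPA 18:1, to assess agonist and antagonist activity.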

[4] = molecular target: Lysophosphatidic acid receptor 1 (Homo sapiens, UniProt Q92633); test: Activity at LPA1 receptor transfected RH7777 cells; format: cell-based
Procedure, shortened: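 RH7777 cells, which lack endogenous LPA GPCR, were stably transfected with LPA1. Intracellular Ca2+ transients were recorded after applying increasing concentrations of compound to build dose–response relationships, with LPA 18:1 as the reference agonist.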

[5] = molecular target: Autotaxin (Homo sapiens, UniProt Q13822); test: Inhibition of recombinant ATX from transfected HEK293 cells; format: cell-based; details: for inhibition: concentration not given here
Procedure, shortened: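 Recombinant ATX in conditioned medium from transiently transfected HEK293 cells, assayed by hydrolysis of the substrate bis(para-nitrophenyl) phosphate.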

[6] = molecular target: Lysophosphatidic acid receptor 2 (Homo sapiens) (UniProt Q9HBW0); test: Activity at LPA2 receptor transfected RH7777 cells; format: cell-based; procedure, shortened: as §1
Lysophosphatidic acid receptor 2 (Homo sapiens), sequence (Q9HBW0 whole entry): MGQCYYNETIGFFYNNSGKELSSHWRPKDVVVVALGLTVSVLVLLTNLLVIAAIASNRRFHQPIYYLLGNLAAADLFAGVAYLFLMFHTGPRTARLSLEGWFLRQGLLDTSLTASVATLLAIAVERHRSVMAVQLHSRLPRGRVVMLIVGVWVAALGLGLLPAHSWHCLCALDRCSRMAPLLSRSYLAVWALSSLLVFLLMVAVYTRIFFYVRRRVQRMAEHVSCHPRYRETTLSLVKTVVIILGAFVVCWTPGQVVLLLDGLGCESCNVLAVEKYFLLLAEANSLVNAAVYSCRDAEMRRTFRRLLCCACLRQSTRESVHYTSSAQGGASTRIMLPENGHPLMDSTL

Lysophosphatidic acid receptor 1, sequence (Q92633 whole entry): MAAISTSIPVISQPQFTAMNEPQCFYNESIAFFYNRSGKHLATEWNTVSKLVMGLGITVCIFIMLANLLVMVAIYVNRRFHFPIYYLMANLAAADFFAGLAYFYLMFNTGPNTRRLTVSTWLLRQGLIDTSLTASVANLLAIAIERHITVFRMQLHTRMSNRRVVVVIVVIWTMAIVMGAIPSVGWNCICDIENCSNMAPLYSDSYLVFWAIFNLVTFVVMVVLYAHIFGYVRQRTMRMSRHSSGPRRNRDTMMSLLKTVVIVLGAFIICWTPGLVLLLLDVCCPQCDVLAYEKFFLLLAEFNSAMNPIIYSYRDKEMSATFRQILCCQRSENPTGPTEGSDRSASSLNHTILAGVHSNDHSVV

Compound: CCCCCCCCNC(=O)[C@@H](COP(O)(O)=S)NC(=O)CCCCCCC
- Activity [1]: inactive

- Emax [3]: 109%
- Emax [4]: 57%
- Activity [1]: Active
Compound: CCCCCCCCOC[C@H](COP(=O)(O)O)OCCCCCCCC
- Activity [2]: inactive

- Activity [1]: inactive
Compound: CCCCCCCC(=O)OC[C@@H](COP(=O)(O)O)OC(=O)CCCCCCC

- Activity [1]: inactive
Compound: CCCCCCCCNC(=O)[C@@H](COP(=O)(O)O)NC(=O)CCCCCCC

Compound: CCCCCCCCOC[C@@H](COP(O)(O)=S)OCCCCCCCC
- Activity [2]: inactive
- Activity [1]: Active

- Activity [1]: Active
Compound: CCCCCCCCOC[C@@H](COP(=O)(O)O)OCCCCCCCC
- Activity [2]: inactive

- IC50 [4]: 692 nM
- Ki [4]: 407 nM
- IC50 [5]: 1640 nM
- inhibition [5]: 49.9%
Compound: CCCCCCCC(=O)OC[C@H](COP(=O)(O)O)OC(=O)CCCCCCC

Compound: CCCCCCCC(=O)OC[C@H](COP(O)(O)=S)OC(=O)CCCCCCC
- Emax [6]: 58%
- Activity [1]: inactive
- IC50 [5]: 597 nM
- inhibition [5]: 72.5%

Compound: CCCCCCCC(=O)OC[C@@H](COP(O)(O)=S)OC(=O)CCCCCCC
- Emax [6]: 17%
- Emax [3]: 30%
- Activity [1]: inactive
- IC50 [5]: 727 nM
- inhibition [5]: 52.3%

Compound: CCCCCCCCNC(=O)[C@H](COP(O)(O)=S)NC(=O)CCCCCCC
- Activity [1]: inactive

Compound: CCCCCCCCOC[C@H](COP(O)(O)=S)OCCCCCCCC
- Emax [6]: 27%
- Activity [2]: inactive
- Emax [3]: 109%
- Emax [4]: 30%
- Activity [1]: Active
